Measured values: ChEMBL document CHEMBL1128286, “Lipophilic, acid-stable, adenosine deaminase-activated anti-HIV prodrugs for central nervous system delivery. 2. 6-Halo and 6-alkoxy prodrugs of 2'-beta-fluoro-2',3'-dideoxyinosine” (J Med Chem, 1995)

Key:
[1] = Partition coefficient (logP); type: physicochemical; settings: octanol/water
Outline: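 Octanol/pH 7.0 buffer partition coefficient measured by microscale shake-flask, with HPLC quantification of both phases. Run in triplicate; mean ± SD of three determinations.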

[2] = Half-life time was determined; type: ADME
[3] = molecular target: T1, Adenosine deaminase (Bos taurus) (UniProt P56658); test: Relative Adenosine deaminase hydrolysis rate was determined in vitro by disappearance of the substrate […] on isolated enzyme
T1 sequence (whole entry): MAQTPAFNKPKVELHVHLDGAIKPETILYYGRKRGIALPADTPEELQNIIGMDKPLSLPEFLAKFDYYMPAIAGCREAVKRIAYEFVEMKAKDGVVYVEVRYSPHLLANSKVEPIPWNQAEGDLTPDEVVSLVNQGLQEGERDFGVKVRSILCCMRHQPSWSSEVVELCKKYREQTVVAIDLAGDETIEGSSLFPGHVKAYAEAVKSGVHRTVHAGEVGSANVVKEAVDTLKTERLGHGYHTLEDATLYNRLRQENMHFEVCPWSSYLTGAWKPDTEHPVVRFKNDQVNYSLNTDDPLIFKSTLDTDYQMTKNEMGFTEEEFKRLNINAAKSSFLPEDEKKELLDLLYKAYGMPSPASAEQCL
Outline: (§1)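 Calf intestinal mucosa ADA, 0.05–1.0 unit, incubated with 50 µM substrate in pH 7.4, 0.01 M phosphate buffer at 37 °C. Timed aliquots quenched with water plus dCF and heated 1 min at 95 °C. Substrate loss and F-ddI formation followed by HPLC and fitted as exponential decay or association. Rate per unit ADA normalized to F-ddA.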

[4] = tested on: PBMC; test: % protection was determined as the percent reduction in HIV p24 Gag protein production using PHA/PBM system at 10 uM concentration.; type: functional, Homo sapiens
Outline: (§2)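 PBMs from an HIV-seronegative donor, PHA-stimulated 3 days before drug addition, preincubated 2 h with compound, then infected with 250 TCID50 HIV-1 ERS104pre. Cultured at 37 °C in complete medium (15% FCS) with rIL-2. Day-8 supernatant p24 Gag measured by RIA; % protection is the reduction versus infected untreated controls. Quadruplicate.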

[5] = tested on: PBMC; test: % protection was determined as the percent reduction in HIV p24 Gag protein production using PHA/PBM system at 20 uM concentration.; type: functional, Homo sapiens; outline: as §2
[6] = tested on: PBMC; test: % protection was determined as the percent reduction in HIV p24 Gag protein production using PHA/PBM system at 40 uM concentration.; type: functional, Homo sapiens; outline: as §2
[7] = tested on: PBMC; test: % protection was determined as the percent reduction in HIV p24 Gag protein production using PHA/PBM system at 5 uM concentration.; type: functional, Homo sapiens; outline: as §2
[8] = tested on: PBMC; test: % protection was determined as the percent reduction in HIV p24 Gag protein production using PHA/PBM system at 80 uM concentration.; type: functional, Homo sapiens; outline: as §2
[9] = tested on: PBMC; test: Anti-HIV activity measured as the ability to inhibit HIV -1 p24 Gag protein production, using PHA/PBM system.; type: functional, cell-based; settings: Homo sapiens; outline: as §2
[10] = Half life period was determined, at pH 1.0; type: ADME
Outline: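 Nucleoside (1.0 mM aqueous stock, diluted 1:20) incubated in pH 1.0 HCl/KCl buffer at 37 °C. Timed aliquots diluted into pH 7.4 phosphate buffer and quantified by isocratic C18 HPLC (15% CH3CN in pH 7.0, 0.01 M phosphate). Data fitted to first-order exponential decay or association.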

[11] = molecular target: T1, Adenosine deaminase (Bos taurus); test: Relative Adenosine deaminase hydrolysis rate was determined in vitro by appearance of the F-ddI […] on isolated enzyme; outline: as §1
[12] = tested on: PBMC; test: % protection was determined as the percent reduction in HIV p24 Gag protein production sing PHA/PBM system at 80 uM concentration.; type: functional, Homo sapiens; outline: as §2

Row | Structure (SMILES) | logP [1] | half-life [2] [h] | Activity [3] | Protection [4] [%] | Protection [5] [%] | Protection [6] [%] | Protection [7] [%] | Protection [8] [%] | IC50 [9] [µM] | half-life [10] [h] | Activity [11] | Protection [12] [%]
1 | CCOc1ncnc2c1ncn2C1OC(CO)CC1F (stereo unspecified) | 0.803 | 29.2 | 0.008 | 39 | 58 | 79 | 32 | 93 | 14.1 | – | – | –
2 | OCC1CC(F)C(n2cnc3c(O)ncnc32)O1 (stereo unspecified) | – | – | – | 61 | 89 | 97 | 54 | 98 | < 5 | – | – | –
3 | OCC1CC(F)C(n2cnc3c(F)ncnc32)O1 (stereo unspecified) | 0.056 | – | 202 | 83 | 97 | 99 | 58 | 99 | < 5 | 0.54 | 233 | –
4 | OCC1CC(F)C(n2cnc3c(I)ncnc32)O1 (stereo unspecified) | 0.627 | 20.9 | 0.28 | 45 | 81 | 96 | 27 | 96 | 10.4 | – | 0.21 | –
5 | OCC1CC(F)C(n2cnc3c(Br)ncnc32)O1 (stereo unspecified) | 0.443 | 48.5 | 1.7 | 71 | 90 | 97 | 31 | 99 | 6.5 | – | 1.5 | –
6 | OCC1CC(F)C(n2cnc3c(Cl)ncnc32)O1 (stereo unspecified) | – | 91.7 | 2 | 70 | 92 | 97 | 40 | – | 5.9 | – | 1.6 | 98
7 | Cc1cn([C@H]2C[C@H](N=[N+]=[N-])[C@@H](CO)O2)c(=O)[nH]c1=O [ZIDOVUDINE] | 0.052 | – | – | – | – | – | – | – | – | – | – | –
8 | O=c1[nH]cnc2c1ncn2[C@H]1CC[C@@H](CO)O1 [DIDANOSINE] | – | – | – | 96 | 98 | 98 | 97 | 98 | < 5 | – | – | –
9 | COc1ncnc2c1ncn2C1OC(CO)CC1F (stereo unspecified) | 0.245 | 29.6 | 0.63 | 35 | 49 | 75 | 18 | 92 | 20 | – | 0.64 | –
